SR-BI uptake up = enhances SR-BI lipid uptake from DiI-HDL; CHO ldlA[mSR-BI] cells, DiI-HDL uptake fluorescence, 3 h; 100 = double the neutral-control signal; activation, % at 12.5 µM; 320,000 tested, 0.096% active; AID 504775;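 active means mean replicate activation of at least 60% and every replicate at or above 60%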;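 further: 0% = median plate neutral-control signal and 100% = twice that signal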
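Material: SR-BI-overexpressing, LDLR-lacking CHO cells; schedule: compound exposure 3 h, 37 °C; reagent: DiI-labelled HDL at 10 µg/mL final; technique: bottom-read fluorescence, 550/595 nm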
dFosB act = mouse delta FosB homodimer activation | AID 493131 | purified delta FosB, TAMRA-CDK5 oligo fluorescence polarization; percent of positive-control signal above neutral wells | 340,000 tested, 0.99% active | P13346 | activation, % at 25 µM;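 active means mean activation above about 17%, with every replicate also reaching it, limit read from the data, passing the limit was not always enough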
Target sequence (P13346 whole entry, looked up): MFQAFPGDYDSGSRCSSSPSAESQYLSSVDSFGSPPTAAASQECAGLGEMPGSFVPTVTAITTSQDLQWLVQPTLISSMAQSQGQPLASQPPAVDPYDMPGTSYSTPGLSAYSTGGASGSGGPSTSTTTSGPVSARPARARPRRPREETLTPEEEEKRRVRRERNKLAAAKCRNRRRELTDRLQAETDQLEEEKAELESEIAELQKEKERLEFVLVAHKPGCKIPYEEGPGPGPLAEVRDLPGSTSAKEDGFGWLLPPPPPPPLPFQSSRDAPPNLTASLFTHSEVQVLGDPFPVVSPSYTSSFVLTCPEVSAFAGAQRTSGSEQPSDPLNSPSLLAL
rRNA inh HTS = inhibits bacterial ribosomal RNA function over humanized ribosomes; E. coli WT GFP vs humanized-ribosome RFP mutants, fluorescence, 24 h; stronger effect = lower value; DMSO median 0, no signal -100; GFP signal change (wild-type ribosome), % (test concentration not listed); 350,000 tested, 1.6% active; AID 720706;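 active means significant combined selectivity score with lowered wild-type GFP, culture density cut under 30%, mutant RFP and density less affected; inactive means any of these conditions unmet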
SR-BI HDL uptake = blocks mouse SR-BI lipid uptake from DiI-HDL | 320,000 tested, 0.96% active | inhibition, % at 12.5 µM | Q61009 | ldlA[mSR-BI] CHO cells, DiI-HDL uptake fluorescence, 3 h;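 active means mean replicate inhibition of at least 70% and a set share of replicates each scoring 70 or more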;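 further: 0% = median of neutral control wells and 100% = median of positive control wells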
XiGFP reactiv = activators of X-chromosome reactivation in mouse fibroblasts | AID 743238 | activation, % at 7.58 µM | XiGFP mouse fibroblasts, % GFP-positive cells imaging, 3 d; cells co-treated with 5-aza-dC sensitizer; scaled so ellipticine positive control = 100% | 360,000 tested, 0.055% active;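 active means mean normalized replicate activation at least 10% and every replicate at or above 10%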;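 further: 0% = median of on-plate neutral control wells and 100% = ellipticine 6 µM median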
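System: SV40-immortalized XiGFP fibroblast cells, line 68-5-11 / Incubation: 3-day compound exposure, then 15 min fixation at room temperature / Compound: single concentration per compound, delivered by pin transfer / Buffer or medium: DMEM plus 5-aza-dC sensitizer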
PvdQ acylase = blocks Pseudomonas aeruginosa PvdQ acylase activity | purified PvdQ acylase, fluorescence plate reader | inhibition, % at 10 µM | 340,000 tested, 0.063% active; in the data active means inhibition above about 30%, passing the limit was not always enough;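 further: 0% = vehicle neutral wells and 100% = reference inhibitor wells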
* hit, by the source's call; ? = inconclusive; nt = no result given. Most compounds without a hit are left out; they make up all but 2.6% or so of the library.

SMILES | SR-BI uptake up | dFosB act | rRNA inh HTS | SR-BI HDL uptake | XiGFP reactiv | PvdQ acylase
N/C(=N\OC(=O)COc1ccc(Cl)cc1)c1cccnc1 | 15 | -1 | 21 | -15 | 0 | -11
COC(=O)/C=C/c1cccc([C@H]2[C@@H]3C=CC[C@@H](C)[C@@H]3C(=O)N2Cc2ccccc2)c1 | -25 | -13 | -19* | 25 | 0 | -17
O=C(NCCCNC(=O)c1c(F)cccc1F)c1c(F)cccc1F | -78 | -1 | 9 | 78* | 0 | -13
COc1ccccc1-c1cc(C(=O)Nc2sc3c(c2C#N)CCC(C)C3)c2ccccc2n1 (configuration not stated) | -86 | -15 | nt | 86* | nt | -10
O=C(Cc1cccc(NC(=O)C2CCCN(C(=O)CCc3ccccc3)C2)c1)Nc1cccc(C(=O)N2CCCCC2)c1 (configuration not stated) | nt | -18 | -18* | nt | 0 | -9
Cn1c(C(=O)NN)cc2cc(Oc3ccccc3)ccc21 | -79 | -7 | 3 | 79* | 0 | -9
CN(C)C(=O)c1ccc(-c2cc(C(F)(F)F)nn2C)s1 | nt | nt | -6 | nt | 0 | nt
COc1ccc(OC)c(CCNC(=O)c2ccc(CS(=O)Cc3ccc(Cl)cc3)o2)c1 (configuration not stated) | -21 | -7 | -28* | 21 | 0 | -6
CCC1Sc2ccc(S(=O)(=O)CCC(=O)Nc3ccccc3Cl)cc2NC1=O (configuration not stated) | 9 | -9 | -1 | -9 | 0 | 2
O=C(NNc1ccc(C(F)(F)F)cc1[N+](=O)[O-])c1ccc(NS(=O)(=O)c2ccc(F)cc2)cc1 | -44 | -2 | nt | 44 | 0 | -3
COc1cc(C(=O)N/N=C/c2ccc(OC)c(CN3CCN(c4ccc(F)cc4)CC3)c2)ccc1O | -15 | 39* | -12 | 15 | -1 | 4
O=c1cc(O)n(-c2ccccc2)c(=S)[nH]1 | 37 | 2 | nt | -37 | nt | -9
O=C(CSc1nc2ccccc2[nH]1)Nc1cccc(S(=O)(=O)N2CCOCC2)c1 | nt | -16 | -36* | nt | 0 | 11
C(#Cc1ccccc1)C[N+]1(CC#Cc2ccccc2)CCCC1 | 16 | -2 | -44* | -16 | 0 | -2
COc1cccc(Nc2nc(-c3cccs3)nc3ccccc23)c1 | -69 | 4 | -41 | 69 | 0 | -2
O=C1CCC(=O)N1CNc1ccc(Oc2ccccc2)cc1 | 33 | -7 | -13* | -33 | nt | -18
O=[N+]([O-])c1ccccc1C=NNC(=S)NN=Cc1ccccc1[N+](=O)[O-] | -43 | -5 | -20* | 43 | 0 | -14
COc1ccc(-c2oc3ccccc3c2C#CC(C)(C)O)cc1 | -79 | -4 | -8 | 79* | 0 | -24
COc1ccc(CC(=O)O/N=C(\N)c2ccncc2)cc1 | nt | -3 | -6 | nt | 0 | -11
CC(C)Nc1ccc(Nc2ccnc3cc4ccccc4cc23)cc1 | -77 | 68* | -61 | 77* | -1 | -13
N#CC(Sc1ccccn1)c1ccc(Cl)cc1Cl (configuration not stated) | -9 | 3 | -21* | 9 | 0 | 29
COc1ccccc1/C=C(/C(=O)OCC(=O)Nc1ccccc1C)c1ccccc1 | 36 | -17 | -22* | -36 | 0 | 1
Nc1c(O)ccc2c1C(=O)c1ccccc1C2=O | nt | nt | -56* | nt | 0 | nt
CCCC1CC(C(=O)Nc2ccccc2)C(=O)O1 (configuration not stated) | 4 | -5 | 7 | -4 | 0 | -11
CC(C)(C)C1CCc2c(sc(NC(=O)C3CCCO3)c2C(N)=O)C1 (configuration not stated) | -78 | -4 | nt | 78* | nt | -11
SMILES | SR-BI uptake up | dFosB act | rRNA inh HTS | SR-BI HDL uptake | XiGFP reactiv | PvdQ acylase
COc1ccc(/C=N/NC(=O)CN(C2=NS(=O)(=O)c3ccccc32)c2ccccc2)cc1OC | -13 | 3 | nt | 13 | 0 | -3
CCC(C)NS(=O)(=O)c1ccc(OC)c(Cl)c1Cl (configuration not stated) | 1 | -5 | nt | -1 | nt | 35*
CCN(Cc1ccccc1)C(=O)C1CCN(C(=O)Nc2ccccc2)CC1 | 18 | -11 | 12 | -18 | 0 | 0
O=C(N/N=C/c1ccncc1)c1ccc(COc2cccc3cccnc23)cc1 | -71 | -18 | -28* | ? | 0 | 2
CCCC[C@@H]1CNCCN1CCc1cccc2ccccc12 | 21 | 8 | -20* | -21 | 0 | 28
Cc1csc2nc3ccccc3c(=O)n12 | -3 | -8 | nt | 3 | nt | -6
CCCCNc1ccc2c3c(cccc13)C(=O)N(CCCC)C2=O | nt | -25 | 105 | nt | 123* | -3
Cc1noc(C)c1COc1ccc(C(=O)Nc2nnc(CC(C)C)s2)cc1 | -82 | -9 | 8 | 82* | 0 | -12
CCN(c1cccc(C)c1)S(=O)(=O)c1ccc2c(c1)NC(=O)CS2 | 30 | -5 | -28 | -30 | 0 | -4
C=CCn1c(-c2c[nH]c3ccccc23)n[nH]c1=S | 0 | -1 | nt | 0 | nt | -13
COc1cccc(OC)c1OCC(=O)Nc1ccc(S(=O)(=O)N2CCCC2)cc1 | -34 | -10 | -34* | 34 | 0 | -11
CC(C)N1CCc2c(sc(NC(=O)c3ccc(S(=O)(=O)N4CCc5ccccc54)cc3)c2C(N)=O)C1 | 35 | 55* | nt | -35 | nt | -6
CCOc1cc(C(=O)N2CCC(CC3CC(c4cccc(Br)c4)=NO3)(C(=O)NCC3CCCCC3)CC2)cc(OCC)c1OCC (configuration not stated) | -74 | -4 | 4 | 74* | 0 | -9
COc1cc(C(=O)Oc2cccnc2)cc(OC)c1OC | -8 | -3 | 14 | 8 | 0 | -15
CCOC(=O)C1=CCN(S(=O)(=O)c2ccc(C)cc2)[C@H]1c1ccccc1Cl | nt | nt | -29* | nt | 0 | nt
O=C(NCc1ccc2c(c1)OCO2)c1ccc(CS(=O)Cc2ccc(Cl)cc2)o1 (configuration not stated) | nt | -6 | -1 | 35 | 0 | 3
CCOc1ccc(CC(=O)Nc2c(C(N)=O)oc3ccc(Br)cc23)cc1OCC | -3 | 2 | 1 | 3 | 0 | -16
CC(C)(C)CNC(=O)C1(C)CCN1C(=O)Cc1ccc(-c2ccccc2)cc1 (configuration not stated) | nt | nt | nt | nt | 0 | nt
O=C1/C(=C/c2cccs2)SC(=S)N1NS(=O)(=O)c1ccccc1 | 13 | -2 | -27* | -13 | 0 | -7
Cc1ccsc1C(=O)N1CCC1(C)C(=O)NS(=O)(=O)c1ccc(Br)cc1 (configuration not stated) | nt | nt | -7 | nt | 0 | nt
CCc1ccc([C@@H]2CC=C(C(=O)O)CN2S(=O)(=O)c2ccc(C)cc2)cc1 | 2 | -11 | -23* | -2 | 0 | -12
O=C(O)c1ccc(S(=O)(=O)N(Cc2ccc(F)cc2)C2CCCCC2)cc1 | 6 | -11 | -22* | -6 | 0 | 6
O=C(Nc1ccc(Cl)cc1)Nc1ccc(Cl)c(Cl)c1 | nt | nt | -57 | nt | 1 | nt

Compound activity: PubChem, Broad Institute
